# Assay results: PubChem BioAssay
# Values without a mark were called inactive. Active and inactive are the calls of the source.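 The calls were made as follows, unless noted: active = fluorescence slope after compound addition differing from the mean of all screened samples at 99.7% confidence, in either direction; inactive = the rest.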
# Target: Alpha-2C adrenergic receptor (Homo sapiens) (UniProt P18825)
# Assay: compounds altering alpha2C-coupled GIRK flux – cell-based, HEK293 alpha2C/GIRK1/2, thallium flux, primary screen (AID 624);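 also: slope of fluorescence ratio to pre-addition baseline per second over 15 to 24 s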
# Settings: thallium flux BTC fluorescence, at 10 µM, actives lie on both sides
# Sequence of Alpha-2C adrenergic receptor (Homo sapiens) (P18825 whole entry, looked up): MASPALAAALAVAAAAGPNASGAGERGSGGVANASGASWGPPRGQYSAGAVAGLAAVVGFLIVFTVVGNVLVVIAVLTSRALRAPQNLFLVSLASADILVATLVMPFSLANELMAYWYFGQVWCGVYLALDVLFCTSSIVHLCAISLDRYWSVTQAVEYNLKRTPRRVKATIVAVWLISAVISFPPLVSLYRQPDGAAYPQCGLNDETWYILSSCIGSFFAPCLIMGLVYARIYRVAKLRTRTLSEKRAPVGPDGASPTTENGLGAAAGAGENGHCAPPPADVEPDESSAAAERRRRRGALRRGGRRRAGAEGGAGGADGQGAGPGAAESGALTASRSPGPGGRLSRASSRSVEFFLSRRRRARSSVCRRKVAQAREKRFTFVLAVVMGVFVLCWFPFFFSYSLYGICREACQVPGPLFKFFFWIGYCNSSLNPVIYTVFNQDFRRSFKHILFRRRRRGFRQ
row,Structure (SMILES),slope
1,O=C(NCc1ccco1)c1cccc(S(=O)(=O)N2CCCCC2)c1,0.00571
2,O=C(O)c1ccc(C2SCC(=O)N2Cc2ccccc2)cc1 (stereo not given),0.00611
3,Nc1cc(N)nc(SCc2ccccc2)n1,0.00402
4,O=C(NCCCN1CCN(c2cccc(Cl)c2)CC1)c1ccc(N2CCCC2=O)cc1,0.00509
5,COc1ccccc1-n1c(SCC(=O)NC(C)(C)C)nnc1-c1ccco1,0.0043
6,O=C(NCc1ccco1)c1cc2sccc2n1Cc1ccccc1,0.00405
7,CC(Sc1n[nH]c(=O)[nH]c1=O)C(=O)OCc1ccccc1 (stereo not given),0.00608
8,COc1ccc(OC)c(Nc2nc(-c3cccs3)cs2)c1,0.00343
9,COc1cc(NC(=O)Nc2cccc(C(C)=O)c2)cc(OC)c1OC,0.00508
10,CN1CCN(c2ccc(Cl)cc2NC(=O)c2cccc(S(=O)(=O)N(C)C)c2)CC1,0.00491
11,Brc1ccc2ncnc(Nc3ccc(N4CCOCC4)cc3)c2c1,0.00328
12,COc1ccc(Cl)cc1NC(=O)CSc1nncn1-c1cccnc1,0.00524
13,COc1cccc(NC(=O)c2ccccc2NS(C)(=O)=O)c1,0.00548
14,O=S(=O)(c1cccc2c(S(=O)(=O)N3CCCC3)cccc12)N1CCCC1,0.00452
15,CCN1CCN(c2nc3c(c(=O)n(C)c(=O)n3C)n2Cc2cccc3ccccc23)CC1,0.00535
16,Cn1c(-c2ccccc2)cnc1SCc1nc2ccccc2c(=O)[nH]1,0.00544
17,COc1ccccc1N1CCN(C(=O)c2cc(-c3ccc(Cl)c(Cl)c3)on2)CC1,0.00441
18,COc1ccc(CN(CC(=O)NCC2CCCO2)C(=O)CCC(=O)Nc2cc(C)on2)cc1 (stereo not given),0.00463
19,CCc1ccc2[nH]c(=O)c(C(c3nnnn3CC3CCCO3)N3CCN4CCCC4C3)cc2c1 (stereo not given),0.00534
20,COc1ccc(OC)c(NC(=O)C23CCC(C)(C(=O)C2)C3(C)C)c1 (stereo not given),0.00548

row,Structure (SMILES),slope
1,CC(C)(C)NS(=O)(=O)c1ccc(CCC(=O)O)cc1,0.00422
2,COc1ccc(COC(=O)c2n[nH]c3ccccc23)cc1F,0.00618
3,O=C(NC1CCCC1)C(NS(=O)(=O)c1cccc2nsnc12)c1ccccc1 (stereo not given),0.0045
4,COc1ccc(C(C)NC(=O)c2ccoc2C)cc1OC (stereo not given),0.00668
5,Cc1ccc(C(O)c2nc3ccccc3n2C(C)C)cc1 (stereo not given),0.00388
6,CCOC(=O)c1cc(CC)sc1NC(=O)COC,0.00509
7,COc1ccccc1C1N(c2ccc(F)cc2)C(=O)C2CCCN21 (stereo not given),0.00544
8,CCC1CCCCN1CCCNC(=O)c1ccc(CS(=O)(=O)Cc2ccccc2F)o1 (stereo not given),0.00482
9,Cc1cc(C)n2nc(SCC(=O)N(C)Cc3ccccc3)nc2n1,0.00539
10,O=C(NCC(=O)N(c1cccnc1)C(C(=O)NC1CCCCC1)c1cccnc1)c1ccco1 (stereo not given),0.00388
11,O=C(Nc1sccc1C(=O)NCc1ccco1)c1cccnc1,0.00445
12,COc1ccc(Cl)c(N2CCN(CCCNC(=O)Nc3ccc(C)cc3)CC2)c1,0.0037
13,Cc1cccc(OCC(=O)Nc2cc(C)ccc2O)c1,0.00484
14,COCc1nnc(SCC(=O)NC(C)c2ccccc2)n1-c1ccccc1 (stereo not given),0.00455
15,COc1ccccc1N(CC(=O)NC1CCCC1)C(=O)c1csnn1,0.00495
16,Cc1cccc(NC(=O)CCCCCN2C(=O)c3ccccc3C2=O)n1,0.00404
17,O=C(Cc1cccs1)N(c1ccccc1)C1C=CS(=O)(=O)C1 (stereo not given),0.0046
18,Cc1ccc(Cn2c(SCC(N)=O)nc3c2c(=O)n(C)c(=O)n3C)cc1,0.00505
19,COc1cccc(CN2C(=O)C3(C(C#N)=C(N)OC4=C3C(=O)CCC4)c3ccccc32)c1 (stereo not given),0.00531
20,COc1cccc(OCc2nnc(SCC(=O)OCc3ccccc3)o2)c1,0.00652

# Tested on: not listed separately
# Assay: inhibitors of larval lipid processing in zebrafish, primary screen, whole organism, PED6 fluorescence, gall bladder and intestine (AID 686;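 active = a full or partial loss of lipid-probe fluorescence in the fish gall bladder, intestine or both, judged by eye; inactive = no fluorescence loss, or compound toxic to the fish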;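 also: larvae 5 to 7 days old with five fish per well; signal comes from phospholipase A2 cleavage of quenched PED6 carried via bile; overnight exposure to compound and PED6 before scoring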)
# Settings: Zebrafish larvae PED6 lipid processing, fluorescence scoring; screened at 20 µM (by protocol)
# Summary of the method: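 Test system – live zebrafish larvae aged 5-7 days, whole organism · Buffer or medium – E3 fish medium · Reagent – quenched phospholipase substrate PED6, 100 nM final, ingested by larvae · Doses – 20 µM single dose · Incubation – overnight compound and PED6 incubation · Technique – visual fluorescence microscopy scoring of gall bladder, gut · Read-out basis – visual per-well fluorescence inhibition score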
row,Structure (SMILES),outcome
1,O=C(NCc1ccco1)c1cccc(S(=O)(=O)N2CCCCC2)c1,inactive
2,O=C(O)c1ccc(C2SCC(=O)N2Cc2ccccc2)cc1 (stereo not given),inactive
3,Nc1cc(N)nc(SCc2ccccc2)n1,inactive
4,O=C(NCCCN1CCN(c2cccc(Cl)c2)CC1)c1ccc(N2CCCC2=O)cc1,inactive
5,COc1ccccc1-n1c(SCC(=O)NC(C)(C)C)nnc1-c1ccco1,inactive
6,O=C(NCc1ccco1)c1cc2sccc2n1Cc1ccccc1,inactive
7,CC(Sc1n[nH]c(=O)[nH]c1=O)C(=O)OCc1ccccc1 (stereo not given),inactive
8,COc1ccc(OC)c(Nc2nc(-c3cccs3)cs2)c1,active; weak signal in gallbladder and intestine
9,COc1cc(NC(=O)Nc2cccc(C(C)=O)c2)cc(OC)c1OC,inactive
10,CN1CCN(c2ccc(Cl)cc2NC(=O)c2cccc(S(=O)(=O)N(C)C)c2)CC1,inactive
11,Brc1ccc2ncnc(Nc3ccc(N4CCOCC4)cc3)c2c1,inactive
12,COc1ccc(Cl)cc1NC(=O)CSc1nncn1-c1cccnc1,inactive
13,COc1cccc(NC(=O)c2ccccc2NS(C)(=O)=O)c1,inactive
14,O=S(=O)(c1cccc2c(S(=O)(=O)N3CCCC3)cccc12)N1CCCC1,inactive
15,CCN1CCN(c2nc3c(c(=O)n(C)c(=O)n3C)n2Cc2cccc3ccccc23)CC1,inactive
16,Cn1c(-c2ccccc2)cnc1SCc1nc2ccccc2c(=O)[nH]1,inactive
17,COc1ccccc1N1CCN(C(=O)c2cc(-c3ccc(Cl)c(Cl)c3)on2)CC1,inactive
18,COc1ccc(CN(CC(=O)NCC2CCCO2)C(=O)CCC(=O)Nc2cc(C)on2)cc1 (stereo not given),inactive
19,CCc1ccc2[nH]c(=O)c(C(c3nnnn3CC3CCCO3)N3CCN4CCCC4C3)cc2c1 (stereo not given),inactive
20,COc1ccc(OC)c(NC(=O)C23CCC(C)(C(=O)C2)C3(C)C)c1 (stereo not given),inactive

row,Structure (SMILES),outcome
1,CC(C)(C)NS(=O)(=O)c1ccc(CCC(=O)O)cc1,inactive
2,COc1ccc(COC(=O)c2n[nH]c3ccccc23)cc1F,inactive
3,O=C(NC1CCCC1)C(NS(=O)(=O)c1cccc2nsnc12)c1ccccc1 (stereo not given),inactive
4,COc1ccc(C(C)NC(=O)c2ccoc2C)cc1OC (stereo not given),inactive
5,Cc1ccc(C(O)c2nc3ccccc3n2C(C)C)cc1 (stereo not given),inactive
6,CCOC(=O)c1cc(CC)sc1NC(=O)COC,inactive
7,COc1ccccc1C1N(c2ccc(F)cc2)C(=O)C2CCCN21 (stereo not given),inactive
8,CCC1CCCCN1CCCNC(=O)c1ccc(CS(=O)(=O)Cc2ccccc2F)o1 (stereo not given),inactive
9,Cc1cc(C)n2nc(SCC(=O)N(C)Cc3ccccc3)nc2n1,inactive
10,O=C(NCC(=O)N(c1cccnc1)C(C(=O)NC1CCCCC1)c1cccnc1)c1ccco1 (stereo not given),inactive
11,O=C(Nc1sccc1C(=O)NCc1ccco1)c1cccnc1,inactive
12,COc1ccc(Cl)c(N2CCN(CCCNC(=O)Nc3ccc(C)cc3)CC2)c1,inactive
13,Cc1cccc(OCC(=O)Nc2cc(C)ccc2O)c1,inactive
14,COCc1nnc(SCC(=O)NC(C)c2ccccc2)n1-c1ccccc1 (stereo not given),inactive
15,COc1ccccc1N(CC(=O)NC1CCCC1)C(=O)c1csnn1,inactive
16,Cc1cccc(NC(=O)CCCCCN2C(=O)c3ccccc3C2=O)n1,inactive
17,O=C(Cc1cccs1)N(c1ccccc1)C1C=CS(=O)(=O)C1 (stereo not given),inactive
18,Cc1ccc(Cn2c(SCC(N)=O)nc3c2c(=O)n(C)c(=O)n3C)cc1,inactive
19,COc1cccc(CN2C(=O)C3(C(C#N)=C(N)OC4=C3C(=O)CCC4)c3ccccc32)c1 (stereo not given),inactive
20,COc1cccc(OCc2nnc(SCC(=O)OCc3ccccc3)o2)c1,inactive
